The record followed here is ChEMBL document CHEMBL1146365, “Synthesis and biological evaluation of new N-(2-hydroxy-4(or 5)-nitro/aminophenyl)benzamides and phenylacetamides as antimicrobial agents” (2007).

≈ marks a conversion by molar mass, not a printed value.

The test system of assay [1] is Staphylococcus aureus. Put plainly: Antibacterial activity against drug-resistant Staphylococcus aureus assessed after 24 hrs by serial dilution method.
The subject of assay [2] is Pseudomonas aeruginosa. As to the kind of experiment: Antibacterial activity against Pseudomonas aeruginosa ATCC […] assessed after 24 hrs by serial dilution method.
Assay [3] deals with Candida albicans. Put plainly: Antifungal activity against Candida albicans ATCC 10231 assessed after 48 hrs by serial dilution method. The format is functional. The note with it: ATCC 10231, 48 h. In a few lines:
(§1)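 Broth microdilution per CLSI M27-A in RPMI-1640 with L-glutamine, MOPS-buffered pH 7, with 2-fold compound dilutions. Yeasts were subcultured twice on SDA at 35 °C for 24–48 h. Inoculum was diluted from McFarland 0.5 to 10^4 cfu/ml, giving 10^3 cfu/ml in wells. Incubated 35 °C, humid chamber, 48 h, in triplicate. MIC = lowest concentration with no macroscopic growth.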

Assay [4] relates to Escherichia coli. As to the kind of experiment: Antibacterial activity against Escherichia coli isolate assessed after 24 hrs by serial dilution method. It counts as functional. In a few lines:
(§2)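 Strains were subcultured twice on MHA at 37 °C overnight. Inoculum was diluted from McFarland 0.5 to 10^5 cfu/ml, giving 10^4 cfu/ml in wells. Solvent, medium and organism-only controls were included. Incubated 37 °C, humid chamber, 24 h, in triplicate. MIC = lowest concentration with no macroscopic growth.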

For assay [5], the system named is Staphylococcus aureus. Put plainly: Antibacterial activity against Staphylococcus aureus ATCC 25923 assessed after 24 hrs by serial dilution method. It counts as functional. The note with it: ATCC 25923, 24 h. In short, it runs like this: as §2
Assay [6] has as its system Klebsiella pneumoniae. Put plainly: Antibacterial activity against Klebsiella pneumoniae RSHM 574 assessed after 24 hrs by serial dilution method.
Assay [7] relates to Bacillus subtilis. As to the kind of experiment: Antibacterial activity against drug-resistant Bacillus subtilis assessed after 24 hrs by serial dilution method.
For assay [8], the system named is Bacillus subtilis. Put plainly: Antibacterial activity against Bacillus subtilis ATCC 6633 assessed after 24 hrs by serial dilution method. It counts as functional. The conditions noted are these: ATCC 6633, 24 h. In a few lines:
as §2

In assay [9] the test system is Pseudomonas aeruginosa. Put plainly: Antibacterial activity against Pseudomonas aeruginosa isolate assessed after 24 hrs by serial dilution method. It counts as functional. In short, it runs like this: as §2
Assay [10] deals with Candida albicans. As to the kind of experiment: Antifungal activity against Candida albicans isolate assessed after 48 hrs by serial dilution method. It counts as functional. In a few lines: as §1
Assay [11] has as its system Klebsiella pneumoniae. Put plainly: Antibacterial activity against Klebsiella pneumoniae isolate assessed after 24 hrs by serial dilution method. The format is functional. In short, it runs like this:
as §2

Assay [12] relates to Escherichia coli. As to the kind of experiment: Antibacterial activity against Escherichia coli ATCC assessed after 24 hrs by serial dilution method.

A word on the MIC: it is the lowest concentration found to suppress growth. With `Nc1ccc(NC(=O)c2ccccc2)c(O)c1`, the MIC in the assay on Staphylococcus aureus [1] was 15.6 µg/mL (≈ 68.3 µM); against Pseudomonas aeruginosa [2], 125 µg/mL (≈ 548 µM); against Candida albicans [3] it was 62.5 µg/mL (≈ 274 µM); against Escherichia coli [4], 125 µg/mL (≈ 548 µM); with Staphylococcus aureus [5], 125 µg/mL (≈ 548 µM); in the assay on Klebsiella pneumoniae [6] it was 125 µg/mL (≈ 548 µM). In addition, the MIC came out at 62.5 µg/mL (≈ 274 µM) against Bacillus subtilis [7]; 62.5 µg/mL (≈ 274 µM) in the assay with Bacillus subtilis [8]; 250 µg/mL (≈ 1100 µM) in the assay on Pseudomonas aeruginosa [9]; 62.5 µg/mL (≈ 274 µM) in the assay with Candida albicans [10]; 250 µg/mL (≈ 1100 µM) in the assay with Klebsiella pneumoniae [11]; 125 µg/mL (≈ 548 µM) against Escherichia coli [12].
On to `O=C(Nc1ccc([N+](=O)[O-])cc1O)c1ccc(F)cc1`, for which the minimal inhibitory concentration (MIC) with Staphylococcus aureus [1] worked out at 15.6 µg/mL (≈ 56.5 µM); with Pseudomonas aeruginosa [2] it was 125 µg/mL (≈ 453 µM); with Candida albicans [3], 250 µg/mL (≈ 905 µM); in the assay with Escherichia coli [4], 250 µg/mL (≈ 905 µM); in the assay with Staphylococcus aureus [5], 7.8 µg/mL (≈ 28.2 µM); with Klebsiella pneumoniae [6], 125 µg/mL (≈ 453 µM). In addition, the MIC in the assay on Bacillus subtilis [7] came out at 15.6 µg/mL (≈ 56.5 µM); against Bacillus subtilis [8], 3.9 µg/mL (≈ 14.1 µM); against Pseudomonas aeruginosa [9], 250 µg/mL (≈ 905 µM); in the assay with Candida albicans [10], 250 µg/mL (≈ 905 µM); against Klebsiella pneumoniae [11] it was 250 µg/mL (≈ 905 µM); in the assay on Escherichia coli [12], 125 µg/mL (≈ 453 µM).
With `O=C(Cc1ccc(Cl)cc1)Nc1ccc([N+](=O)[O-])cc1O`, the MIC with Staphylococcus aureus [1], with Pseudomonas aeruginosa [2], against Candida albicans [3], in the assay on Escherichia coli [4], with Staphylococcus aureus [5] and with Klebsiella pneumoniae [6] was 125 µg/mL (≈ 408 µM) each time. Moreover, the MIC against Bacillus subtilis [7] was 31.2 µg/mL (≈ 102 µM); in the assay on Bacillus subtilis [8] it was 250 µg/mL (≈ 815 µM); against Pseudomonas aeruginosa [9], 250 µg/mL (≈ 815 µM); against Candida albicans [10], 125 µg/mL (≈ 408 µM); against Klebsiella pneumoniae [11], 125 µg/mL (≈ 408 µM); in the assay on Escherichia coli [12], 125 µg/mL (≈ 408 µM).
Take `O=C(Cc1ccc(F)cc1)Nc1ccc([N+](=O)[O-])cc1O`: the MIC was determined as 62.5 µg/mL (≈ 215 µM) with Staphylococcus aureus [1]; 125 µg/mL (≈ 431 µM) against Pseudomonas aeruginosa [2]; 125 µg/mL (≈ 431 µM) in the assay with Candida albicans [3]; 250 µg/mL (≈ 861 µM) with Escherichia coli [4]; 125 µg/mL (≈ 431 µM) against Staphylococcus aureus [5]; 250 µg/mL (≈ 861 µM) in the assay on Klebsiella pneumoniae [6]. The MIC against Bacillus subtilis [7] worked out at 31.2 µg/mL (≈ 108 µM); against Bacillus subtilis [8], 250 µg/mL (≈ 861 µM); in the assay on Pseudomonas aeruginosa [9], 250 µg/mL (≈ 861 µM); in the assay on Candida albicans [10] it was 125 µg/mL (≈ 431 µM); against Klebsiella pneumoniae [11], 125 µg/mL (≈ 431 µM); against Escherichia coli [12], 125 µg/mL (≈ 431 µM).
As to `Cc1ccc(CC(=O)Nc2cc([N+](=O)[O-])ccc2O)cc1`, the MIC was found to be 125 µg/mL (≈ 437 µM) with Staphylococcus aureus [1]; 125 µg/mL (≈ 437 µM) in the assay on Pseudomonas aeruginosa [2]; 250 µg/mL (≈ 873 µM) against Candida albicans [3]; 250 µg/mL (≈ 873 µM) against Escherichia coli [4]; 250 µg/mL (≈ 873 µM) against Staphylococcus aureus [5]; 125 µg/mL (≈ 437 µM) with Klebsiella pneumoniae [6]. For the same compound, the MIC against Bacillus subtilis [7] was 62.5 µg/mL (≈ 218 µM); against Bacillus subtilis [8], 15.6 µg/mL (≈ 54.5 µM); against Pseudomonas aeruginosa [9], 250 µg/mL (≈ 873 µM); against Candida albicans [10], 250 µg/mL (≈ 873 µM); in the assay on Klebsiella pneumoniae [11], 250 µg/mL (≈ 873 µM); against Escherichia coli [12], 125 µg/mL (≈ 437 µM).
In the case of `Cc1ccc(CC(=O)Nc2ccc(N)cc2O)cc1`, the MIC in the assay with Staphylococcus aureus [1] amounted to 62.5 µg/mL (≈ 244 µM); against Pseudomonas aeruginosa [2], 125 µg/mL (≈ 488 µM); against Candida albicans [3], 125 µg/mL (≈ 488 µM); in the assay with Escherichia coli [4] it was 250 µg/mL (≈ 975 µM); against Staphylococcus aureus [5] it was 250 µg/mL (≈ 975 µM); against Klebsiella pneumoniae [6], 125 µg/mL (≈ 488 µM). Moreover, the MIC in the assay on Bacillus subtilis [7] is 62.5 µg/mL (≈ 244 µM); with Bacillus subtilis [8], 62.5 µg/mL (≈ 244 µM); in the assay on Pseudomonas aeruginosa [9], 250 µg/mL (≈ 975 µM); against Candida albicans [10], 250 µg/mL (≈ 975 µM); against Klebsiella pneumoniae [11] it was 250 µg/mL (≈ 975 µM); against Escherichia coli [12] it was 125 µg/mL (≈ 488 µM).
In the case of `O=C(Cc1ccc(F)cc1)Nc1cc([N+](=O)[O-])ccc1O`, the MIC with Staphylococcus aureus [1] came out at 31.2 µg/mL (≈ 108 µM); in the assay on Pseudomonas aeruginosa [2], 250 µg/mL (≈ 861 µM); with Candida albicans [3], 250 µg/mL (≈ 861 µM); against Escherichia coli [4], 250 µg/mL (≈ 861 µM); in the assay on Staphylococcus aureus [5] it was 31.2 µg/mL (≈ 108 µM); with Klebsiella pneumoniae [6], 125 µg/mL (≈ 431 µM). Also, the MIC in the assay with Bacillus subtilis [7] is 31.2 µg/mL (≈ 108 µM); with Bacillus subtilis [8], 15.6 µg/mL (≈ 53.7 µM); with Pseudomonas aeruginosa [9], 250 µg/mL (≈ 861 µM); with Candida albicans [10], 125 µg/mL (≈ 431 µM); in the assay with Klebsiella pneumoniae [11], 125 µg/mL (≈ 431 µM); against Escherichia coli [12] it was 62.5 µg/mL (≈ 215 µM).
As for `O=C(Nc1cc([N+](=O)[O-])ccc1O)c1ccccc1`, the MIC in the assay with Staphylococcus aureus [1] came out at 15.6 µg/mL (≈ 60.4 µM); in the assay with Pseudomonas aeruginosa [2], 125 µg/mL (≈ 484 µM); against Candida albicans [3], 125 µg/mL (≈ 484 µM); in the assay with Escherichia coli [4] it was 250 µg/mL (≈ 968 µM); against Staphylococcus aureus [5], 31.2 µg/mL (≈ 121 µM); against Klebsiella pneumoniae [6], 125 µg/mL (≈ 484 µM). Moreover, the MIC in the assay with Bacillus subtilis [7] was determined as 62.5 µg/mL (≈ 242 µM); with Bacillus subtilis [8], 7.8 µg/mL (≈ 30.2 µM); against Pseudomonas aeruginosa [9] it was 250 µg/mL (≈ 968 µM); with Candida albicans [10], 250 µg/mL (≈ 968 µM); in the assay with Klebsiella pneumoniae [11], 250 µg/mL (≈ 968 µM); against Escherichia coli [12], 125 µg/mL (≈ 484 µM).
